For series [1] the following is noted: free nucleoside; cited from earlier work.
Series [2] deals with T1, human DNA polymerase β (Homo sapiens, UniProt P06746). The series is described as follows: PAGE analysis of primer extension reactions, pol β. Format: biochemical.
Series [3] relates to avian myeloblastosis virus reverse transcriptase (AMV-RT). The series is described as follows: PAGE analysis of primer extension reactions, AMV-RT. In kind it is biochemical. The note with it: single dNTPs.
The nature of series [4]: pKa determination from pH-dependent UV absorption. Format: physicochemical. To be noted: 25 °C; for pKa (deprotonation at N1): free nucleoside.
For series [5] the following is noted: cited from earlier work.
The subject of series [6] is avian myeloblastosis virus reverse transcriptase (AMV-RT). The series is described as follows: MALDI-TOF analysis of primer extension products, AMV-RT. The note with it: 1 mM each dNTP, 20-mer products. In kind it is biochemical.
In series [7] the target is T1, human DNA polymerase β. The series is described as follows: MALDI-TOF analysis of primer extension products, pol β. Format: biochemical. The note with it: 1 mM each dNTP, 19-mer and 20-mer products. The method in brief:
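Unlabelled 16-mer primer (10 pmol) annealed to a 25-mer template (20 pmol; 2′-O-methylguanosine or 8-nitro-2′-O-methylguanosine) at 70°C for 20 min, then room temperature for 15 min. Final pol β was 750 nM, with 1 mM each dNTP. Incubated 37°C for 60 min, stopped at 90°C for 5 min. Desalted on C18 tips (0.1 M TEAA pH 7.0), eluted in 3-HPA/ammonium citrate matrix. Products assigned by calculated m/z against a 20-mer standard mix.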

On to `Nc1nc2c(ncn2[C@@H]2O[C@H](CO)[C@@H](O)[C@H]2O)c(=O)[nH]1` [guanosine], for which the pKa in series [1] is 9.4.
With “5′-TCANCATTGGGAGTCGACATAGCGC–3′ [8-nitroG template]”, the “dCTP incorporation, level relative to the control” value at human DNA polymerase β [2] (single dCTP) was less than 20%. Further, at human DNA polymerase β [2] (single dTTP, from a low level), the “increase of dTTP incorporation relative to control” value is “around 2 fold”. In addition, the “single dNTP most preferentially inserted” value in series [3] is listed as “dATP”.
For the compound `Nc1nc2c(nc([N+](=O)[O-])n2[C@@H]2O[C@H](CO)[C@@H](O)[C@H]2O)c(=O)[nH]1` [Compound 6a, 8-Nitroguanosine], the “pKa (deprotonation at N1)” value in series [4] came to 8.4. The “half-life (hydrolytic stability)” value in series [5] (pH 7 and 37°C, ref one published study) was 0.21 days.
In the case of `Nc1nc2c(nc([N+](=O)[O-])n2C2OC(CO)C(O)C2F)c(=O)[nH]1` (centres unmarked) [2′-fluoro, reference compound], in series [5] (pH 7.4), the “half-life (depurination)” value is 72 days.
For the compound `CO[C@@H]1[C@H](O)[C@@H](CO)O[C@H]1n1c([N+](=O)[O-])nc2c(=O)[nH]c(N)nc21` [Compound 6b, 8-Nitro-2′-O-methylguanosine], the “pKa (deprotonation at N1)” value in series [4] came out at 8.3.
Turning to “5′-TCANCATTGGGAGTCGACATAGCGC–3′ [control template]”, the “nucleotide incorporated opposite X in extended products” value in series [6] is “predominantly dC”; at human DNA polymerase β [7], “only dC”.
As for GCGTACG**CATGCG [ODN4], in series [4] (single-stranded ODN GCGTACG**CATGCG), the “pKa of 8-nitro-2′-O-methylguanosine within the single-stranded oligonucleotide” value is on record as 9.1.

One may read the pKa as the negative logarithm of the acid dissociation constant.

The record behind these values is paper PMC3505964 (Nucleic Acids Research, 2012).
